Compound activity (PubChem BioAssay)
Most compounds without a hit are left out; they make up all but 4% or so of the library.
INS promoter inh – inhibitors of insulin promoter-driven GFP, primary screen, imaging, TRM-6 cells (human fetal islet line), eGFP reporter, cell count | inhibition, % at 2 µM | 130,000 tested, 0.9% active | reporter expression induced with tamoxifen;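 active = inhibition above the mean plus 3 SD, with well images judged a real hit on visual review, cut at about 60% in these data, passing the limit was not always enough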
RAM inhibit – inhibitors of the yeast RAM network, primary screen, dse1pr::URA3 reporter, 5-FOA selection. 190,000 tested, 1.8% active. inhibition, % at 50 µM. S. cerevisiae dse1pr::URA3 reporter, 5-FOA growth OD615, 2 d; analog-sensitive cbk1-as2 kinase mutant strain. AID 868, 2007;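 active = inhibition above a set limit, 3 SD over mean compound inhibition, cut at about 8.4% in these data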;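 also: 0% = DMSO-only wells with no growth and 100% = 10 µM 1-NA-PP1 full growth; inhibition rescues growth on 5-FOA so higher OD means more RAM inhibition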
Yeast growth inh – growth inhibitors of yeast BB579 in restrictive medium, primary screen, yeast lifespan-shortening project, S. cerevisiae. inhibition, % at 10 µM. OD615, 48 h. 140,000 tested, 0.51% active. AID 804, 2007;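 active = inhibition above a set limit, 3 SD over the mean compound inhibition, cut at about 44% in these data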
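Assay system: S. cerevisiae DeaD strain BB579 yeast. Medium: CSMM-D restrictive synthetic medium containing dextrose (glucose). Times: 4 h cell preincubation, 48 h compound exposure, 30 °C humidified. Signal: OD615 turbidity measurement. Benchmarks: positive control amphotericin B 10 µg/mL.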
Yeast lifespan up – compounds extending yeast replicative lifespan, primary screen, S. cerevisiae, OD615 | 130,000 tested, 0.68% active | inhibition of the nicotinamide effect, % at 10 µM | S. cerevisiae growth with nicotinamide; deaD strain in restrictive glucose medium;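 active = inhibition above a set limit, placed 3 SD over the median of all compounds, cut at about 26% in these data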;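 also: 0% = nicotinamide-treated wells and 100% = cells grown without nicotinamide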
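Assay system: DeaD-strain S. cerevisiae. Medium: CSMM-D glucose medium, restrictive. Reagent: nicotinamide, 1.5 mM, co-present with compound. Compound: 10 µM single point, 0.25% DMSO. Schedule: culture preincubation 4 h, compound exposure 48 h, both 30 °C. Detection: absorbance at 615 nm.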
Mdm2 ligase inh – MDM2-luciferase reporter signal enhancers, primary screen, MDM2 E3 ligase inhibitor project, cell-based, luminescence, 1536-well. AID 1230, 2008. 210,000 tested, 0.11% active. cell-based MDM2 ubiquitination luciferase reporter, 2 h; 0 = plate control, 100 = twice control, blank-subtracted. signal enhancement, % at 5 µM. E3 ubiquitin-protein ligase Mdm2 (Homo sapiens), Q00987;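 active = signal enhancement of 30% or more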;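 also: luminescence tracks abundance of the self-degrading MDM2-luciferase fusion protein; higher signal means inhibition of MDM2 E3 ligase activity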
Target sequence (Q00987 whole entry, looked up, the tested form may be a part): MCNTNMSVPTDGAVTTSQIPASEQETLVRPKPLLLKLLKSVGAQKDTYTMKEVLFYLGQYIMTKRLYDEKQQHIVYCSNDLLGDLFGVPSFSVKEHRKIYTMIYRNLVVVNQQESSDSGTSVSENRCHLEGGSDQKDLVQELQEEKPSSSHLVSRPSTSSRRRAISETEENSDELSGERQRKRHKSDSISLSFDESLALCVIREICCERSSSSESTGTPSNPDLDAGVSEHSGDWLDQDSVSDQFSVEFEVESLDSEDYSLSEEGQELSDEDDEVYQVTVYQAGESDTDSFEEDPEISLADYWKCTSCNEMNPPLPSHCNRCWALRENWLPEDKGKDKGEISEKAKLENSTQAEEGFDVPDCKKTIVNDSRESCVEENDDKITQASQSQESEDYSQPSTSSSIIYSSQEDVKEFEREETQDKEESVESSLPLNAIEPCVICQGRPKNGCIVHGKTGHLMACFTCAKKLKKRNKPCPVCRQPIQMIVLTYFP
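Assay system: stable mammalian line carrying autodegrading MDM2–luciferase fusion reporter; Input: 2000 cells in each well; Compound dosing: single-point 5 µM; Schedule: 2 h compound exposure at 37 °C; Signal: SteadyLite luciferase luminescence after 15 min room-temperature reagent incubation; Evaluation: % luminescence enhancement versus blank-corrected plate control mean; Benchmarks: plate controls and plate blanks.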
Measles CPE – compounds protecting cells from measles virus cytopathic effect, primary screen, measles RdRp inhibitor project, single point, MLSMR library, absorbance | Measles virus-infected cells, CPE protection | protection (pct of control), % at 4 µM | 140,000 tested, 1.5% active; in the data active = protection mostly above about 24%, no sharp cut-off; inactive = mostly below about 26%
Starred values were filed as active, the others as inactive; . = no result given.

SMILES | INS promoter inh | RAM inhibit | Yeast growth inh | Yeast lifespan up | Mdm2 ligase inh | Measles CPE
Cc1ccc(NC(=S)N2CCC(c3nc4ccccc4s3)CC2)cc1C | 10 | 2 | -12 | -25 | -8 | 29*
Cc1ccc(CCNC(=O)C23CN(Cc4ccccc4)CC2C(c2ccc([N+](=O)[O-])cc2)=NO3)cc1 (stereo not given) | 29 | 1 | -37 | -25 | 2 | 4
COc1ccccc1C1=NOC(COC(=O)c2ccc(Br)cc2)C1 (stereo not given) | -31 | 10* | -62 | -1 | -2 | 5
Cc1sc(NC(=O)c2ccccc2)c(C(=O)c2ccccc2)c1C | 12 | 11* | -34 | -5 | 16 | 7
CCOC(=O)CCN(Cc1cccs1)S(=O)(=O)c1ccc(F)cc1 | . | 1 | -22 | 8 | -15 | 48*
CCN(CC)S(=O)(=O)c1ccc(NC(=O)C2c3ccccc3Oc3ccccc32)cc1 | -50 | 8.6* | -54 | 3 | 1 | 5
O=C(NCc1cccnc1)C1CCCCN1S(=O)(=O)c1ccc(F)cc1 (stereo not given) | . | 0 | -26 | 1 | -21 | 19*
COc1ccccc1Nc1ncc(-c2cccs2)s1 | . | 9.9* | -38 | -11 | -8 | 13
Cc1ccc(O)c(C(=O)CC(=O)c2cccc(F)c2)c1 | -152 | 0 | 51* | -4 | 17 | 15
OC(COc1ccc(C2C=CCC2)cc1)CN1CCCCC1 (stereo not given) | 21 | 2 | -67 | 1 | -12 | 2
COc1ccc(-c2cc3ccccc3s2)cc1[C@H]1[C@H]2C=CC[C@@H](C)[C@@H]2C(=O)N1Cc1ccccc1 | . | . | . | . | 4 | .
CC1(C)CC(=O)C(C=NCCN2CCN(C(=S)Nc3ccccc3)CC2)=C(O)C1 | 27 | 1 | -19 | -17 | -17 | 4
CCOC(=O)c1c(NC(=S)Nc2ccccc2)sc2c1CCCCC2 | 0 | 7 | -55 | -11 | -5 | 15
O=C(O)c1cc2c(s1)-c1ccccc1CC2 | -22 | 0 | 45* | -7 | 5 | 10
CCOCCCn1c(=N)c(C(=O)Nc2cc(C)on2)cc2c(=O)n3ccccc3nc21 | 38 | . | . | . | . | .
O=C1NC(Cc2c[nH]c3ccccc23)C(=O)N1CCOc1ccccc1 (stereo not given) | -12 | 1 | -25 | -5 | -1 | 13
CC(C)c1ccc(-c2noc(C3CCCN(C(=O)c4ccc(F)cc4F)C3)n2)cc1 (stereo not given) | . | 10* | -46 | -12 | -6 | 6
Cc1nc2ccccc2n1C1CCN(C(=O)Nc2ccccc2)CC1 | . | 1 | . | . | -6 | .
COCc1[nH][nH]c(=O)c1/C=N/N1CCOCC1 | . | 0 | . | . | -11 | .
CS(=O)(=O)N(CC(=O)Nc1ccccc1Sc1ccccc1)c1cccc(Br)c1 | -43 | 11* | -41 | 2 | -18 | 7
Cc1ccc2c(C)nc(NC3=NCN(C(C)C)CN3)nc2c1 | -37 | . | . | . | . | .
CCCCN(CC)CCCNC(=S)Nc1ccc2nc3n(c(=O)c2c1)CCCCC3 | 21 | 0 | -11 | 0 | 9 | 23
CC(=O)c1cnc(-c2ccccc2Cl)s1 | 77* | 1 | . | . | -22 | .
COc1ccc(Cl)cc1N1C(=O)/C(=C\c2sccc2C)N=C1SCC(=O)NC1CC1 | . | 8.6* | -41 | -17 | -22 | 15
CC1CCN(CCCNC(=O)c2ccc(CSCc3cccc(Cl)c3)o2)CC1 | -25 | 0 | 9 | -5 | -8 | 8
SMILES | INS promoter inh | RAM inhibit | Yeast growth inh | Yeast lifespan up | Mdm2 ligase inh | Measles CPE
O=C(NCCCn1ccnc1)c1cc([N+](=O)[O-])cc([N+](=O)[O-])c1 | 73* | 4 | -35 | 0 | 9 | 4
CCN(CC)S(=O)(=O)c1ccc(Cl)c(NC(=O)CSc2cccc[n+]2[O-])c1 | . | . | . | . | -6 | .
CCOC(=O)c1c(NC(=S)Nc2ccccc2)sc2c1CCN(CC)C2 | -42 | 1 | 0 | -6 | 51* | 7
Oc1ccc(/C=N/NC(=S)NCc2ccco2)cc1 | -13 | 1 | -12 | -16 | 3 | 41*
CCn1ncc([N+](=O)[O-])c1C(=O)Nc1c(C)nn(Cc2ccc(F)cc2)c1C | . | 0 | . | . | -2 | .
O=C(O)c1ccc(N(c2ccccc2)c2ccccc2)cc1 | -500 | 2 | 44* | . | -3 | 18
S=c1[nH]nc(-c2ccccc2)n1/N=C/c1ccc(-c2ccccc2Cl)o1 | 8 | 1 | -4 | -1 | -3 | 70*
Cc1nc(NC(=O)CSc2nnc(Cn3nnc4ccccc43)n2C)sc1C | . | 0 | -5 | -5 | -3 | 13
O=C(NCc1ccccc1)c1ccc(S(=O)(=O)N2CCCC2)cc1 | -14 | 1 | -17 | 2 | -11 | 46
Fc1cccc(Cl)c1/C=N/n1c(-c2cccnc2)n[nH]c1=S | -33 | 1 | . | . | 45* | .
C=CCN1C(=O)/C(=C\c2ccc(Cl)cc2)N=C1SCC(=O)NC1CCCCC1 | 5 | 1 | -34 | -1 | -16 | 12
CO/N=C/c1ccc(Oc2ccc(C)cc2)c([N+](=O)[O-])c1 | . | 0 | . | . | -5 | .
CCOc1nc(-c2ccccc2)ccc1-c1noc(-c2cccs2)n1 | -31 | 11* | -2 | 0 | -16 | 4
COc1ccc(C2(C(=O)N3CCOCC3)CCCC2)cc1 | -8 | -1 | -40 | -16 | -4 | 18
Cc1ccnc(NC(=O)C(C)n2cc([N+](=O)[O-])cn2)c1 (stereo not given) | -19 | 0 | . | . | -3 | .
COc1ccc(Nc2c3c(nc4c(-c5ccccc5)c(C)nn24)CCC3)cc1 | 91* | 1 | -18 | 4 | -6 | 31
O=C(CSc1nnc(SCc2ccc(Cl)cc2)s1)N/N=C/c1c(Cl)cccc1Cl | . | -1 | -31 | -5 | -12 | 11
COc1ccc(-c2nn(C)c(=O)[nH]2)cc1 | . | . | . | . | 3 | .
CNc1ccc(/C=C(\CCC(=O)O)c2nc3ccccc3s2)cc1[N+](=O)[O-] | -38 | 11* | -41 | -1 | -17 | 11
Cc1noc(C)c1CSc1nnc(-c2c[nH]c3ccccc23)n1-c1ccc(Cl)cc1 | 0 | 9.4* | -32 | -1 | -34 | 9
C=CCNC1=C(Cl)C(=O)c2ccccc2C1=O | 24 | 2 | 60* | -7 | 0 | 27
CCCCn1c(CN2CCN(c3cccc(Cl)c3)CC2)nc2c1c(=O)[nH]c(=O)n2C | -44 | 2 | -32 | . | 3 | 20
Cc1ccc2ncccc2c1NC(=S)NC(=O)c1ccccc1 | . | 2 | . | . | -6 | .
